pIC50: −log10 of the molar value. The source made the active and inactive calls.
How the values were obtained:
[1] = system: Mus musculus; assay: Mean survival time of the treated mice (Mus musculus) beyond that of the control animals against Plasmodium berghei at dose 20(mg/kg); type: functional
[2] = system: Mus musculus; assay: Mean survival time of the treated mice (Mus musculus) beyond that of the control animals against Plasmodium berghei at dose 80(mg/kg); type: functional
[3] = Resistance index is defined as the ratio of IC50 of Plasmodium falciparum(W-2) clone to IC50 of Plasmodium falciparum(D6) clone; type: functional
Summary of the method: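 Ratio of IC50 W-2 to IC50 D-6 for P. falciparum. […] Activity is read as inhibition of tritiated hypoxanthine uptake.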

[4] = system: Mus musculus; assay: Mean survival time of the treated mice (Mus musculus) beyond that of the control animals against Plasmodium berghei at dose 640(mg/kg); Survival beyond 60 days is considered curative; type: functional
[5] = system: Plasmodium falciparum; assay: […] antimalarial activity against Plasmodium falciparum D6; type: functional, organism-based
[6] = system: Mus musculus; assay: Mean survival time of the treated mice (Mus musculus) beyond that of the control animals against Plasmodium berghei at dose 160 mg/kg); type: functional
[7] = system: Plasmodium berghei; assay: […] antimalarial activity against drug-resistant Plasmodium berghei KBG173; type: functional
[8] = system: Plasmodium falciparum; assay: […] antimalarial activity against Plasmodium falciparum W-2; type: functional, organism-based
[9] = system: Mus musculus; assay: Mean survival time of the treated mice (Mus musculus) beyond that of the control animals against Plasmodium berghei at dose 40(mg/kg); type: functional
[10] = system: Mus musculus; assay: Mean survival time of the treated mice (Mus musculus) beyond that of the control animals against Plasmodium berghei at dose 320(mg/kg); type: functional
[11] = system: Mus musculus; assay: Mean survival time of the treated mice (Mus musculus) beyond that of the control animals against Plasmodium berghei at dose 80(mg/kg); Experiment II; type: functional
[12] = system: Mus musculus; assay: Mean survival time of the treated mice (Mus musculus) beyond that of the control animals against Plasmodium berghei at dose 640(mg/kg); Experiment I; type: functional
[13] = system: Mus musculus; assay: Mean survival time of the treated mice (Mus musculus) beyond that of the control animals against Plasmodium berghei at dose 320(mg/kg); Survival beyond 60 days is considered curative; Experiment II; Survival beyond 60 days is considered curative (C); type: functional
[14] = system: Mus musculus; assay: Mean survival time of the treated mice (Mus musculus) beyond that of the control animals against Plasmodium berghei at dose 640(mg/kg); Experiment II; Survival beyond 60 days is considered curative (C); type: functional
[15] = system: Mus musculus; assay: Mean survival time of the treated mice (Mus musculus) beyond that of the control animals against Plasmodium berghei at dose 40(mg/kg); Experiment I; type: functional
[16] = system: Mus musculus; assay: Mean survival time of the treated mice (Mus musculus) beyond that of the control animals against Plasmodium berghei at dose 320(mg/kg); Experiment I; type: functional
[17] = system: Mus musculus; assay: Mean survival time of the treated mice (Mus musculus) beyond that of the control animals against Plasmodium berghei at dose 80(mg/kg); Experiment I; type: functional
[18] = system: Mus musculus; assay: Mean survival time of the treated mice (Mus musculus) beyond that of the control animals against Plasmodium berghei at dose 20(mg/kg); Experiment II; type: functional
[19] = system: Mus musculus; assay: Mean survival time of the treated mice (Mus musculus) beyond that of the control animals against Plasmodium berghei at dose 160 (mg/kg); Experiment II; active (A); type: functional
[20] = system: Mus musculus; assay: Mean survival time of the treated mice (Mus musculus) beyond that of the control animals against Plasmodium berghei at dose 160 (mg/kg); Experiment I; type: functional
[21] = system: Mus musculus; assay: Mean survival time of the treated mice (Mus musculus) beyond that of the control animals against Plasmodium berghei at dose 40(mg/kg); Experiment II; type: functional
[22] = system: Mus musculus; assay: Mean survival time of the treated mice (Mus musculus) beyond that of the control animals against Plasmodium berghei at dose 20(mg/kg); Experiment I; type: functional
[23] = system: Mus musculus; assay: Mean survival time of the treated mice (Mus musculus) beyond that of the control animals against Plasmodium berghei at dose 320(mg/kg); Survival beyond 60 days is considered curative; Experiment II; active(A); type: functional
[24] = system: Mus musculus; assay: Mean survival time of the treated mice (Mus musculus) beyond that of the control animals against Plasmodium berghei at dose 640(mg/kg); Experiment I; not active; type: functional
[25] = system: Mus musculus; assay: Mean survival time of the treated mice (Mus musculus) beyond that of the control animals against Plasmodium berghei at dose 160 (mg/kg); Experiment II; type: functional
[26] = system: Mus musculus; assay: Mean survival time of the treated mice (Mus musculus) beyond that of the control animals against Plasmodium berghei at dose 640(mg/kg); Experiment II; Survival beyond 60 days is considered curative (C).; type: functional
[27] = system: Mus musculus; assay: Mean survival time of the treated mice (Mus musculus) beyond that of the control animals against Plasmodium berghei at dose 320(mg/kg); Survival beyond 60 days is considered curative; Experiment I; type: functional

Row | SMILES | Resistance index [3] | pIC50 [5] | ED50 [7] [mg/kg] | pIC50 [8] | T-C [11] [days] | T-C [14] [days] | T-C [15] [days] | T-C [16] [days] | T-C [17] [days] | T-C [18] [days] | T-C [20] [days] | T-C [21] [days] | T-C [22] [days] | T-C [23] [days] | T-C [24] | T-C [25] [days] | also measured
1 | C[C@@H]1CC[C@H]2[C@@H](C)C(=O)O[C@@H]3O[C@@]4(C)CC[C@@H]1[C@]32OO4 [ARTEMISININ] | 0.47 | 8.33 | 607 | 8.66 | – | – | – | – | – | – | – | – | – | – | – | – | T-C [1]: 1.5 days; T-C [2]: 2.3 days; T-C [4]: 2 days; T-C [6]: 3.9 days; T-C [9]: 1.7 days; T-C [10]: 5.1 days
2 | C[C@@H]1CCCCC12OOC1(CCCC[C@@H]1C)OO2 (stereo partly specified) [WR-148999] | 0.49 | 8.16 | 382 | 8.47 | 5 | 5 | 1.8 | 1 | 1.6 | 0.7 | 9.6 | 1.2 | 0.2 | – | – | – | T-C [12]: 3 days; T-C [13]: 3 days; T-C [19]: 12 days
3 | CC1CCC2(CC1)OOC1(CCC(C)CC1)OO2 (stereo unspecified) | 7.1 | 8.09 | – | 7.24 | 2 | 1 | 0.4 | 1.9 | 0.1 | 0.3 | 2.4 | 0.5 | 0.1 | 13 | 1 days | 3.2 | –
4 | CC1CC(C)CC2(C1)OOC1(CC(C)CC(C)C1)OO2 (stereo unspecified) | 0.26 | 7.30 | – | 7.89 | 3.8 | – | 1.3 | – | 2.4 | 0.6 | 5.5 | 1 | 1.5 | 7.4 | inactive | 5.8 | T-C [26]: 2 days; T-C [27]: 1 days

Reference: ChEMBL document CHEMBL1126302, “Dispiro-1,2,4,5-tetraoxanes: a new class of antimalarial peroxides” (J Med Chem, 1992)
